Screening data: PubChem BioAssay, Johns Hopkins Ion Channel Center
RGS4 block – inhibitors of human RGS4. HEK293 M3R/RGS4 inducible, Fluo-4 calcium flux; hits give high values; triggered by carbachol at its EC20. B-score at 10 µM. actives 0.45% (n = 310,000). P49798;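 active = B-score, a plate-corrected calcium signal, over three deviations above library mean, with baseline fluorescence within five deviations of library mean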;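 also: RGS4 expression induced by doxycycline in cells with stable M3 receptor; B-score is computed from the integrated fluorescence ratio over baseline after carbachol; higher B-score means a larger calcium signal and so more RGS4 inhibition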
Target sequence (P49798 whole entry, looked up): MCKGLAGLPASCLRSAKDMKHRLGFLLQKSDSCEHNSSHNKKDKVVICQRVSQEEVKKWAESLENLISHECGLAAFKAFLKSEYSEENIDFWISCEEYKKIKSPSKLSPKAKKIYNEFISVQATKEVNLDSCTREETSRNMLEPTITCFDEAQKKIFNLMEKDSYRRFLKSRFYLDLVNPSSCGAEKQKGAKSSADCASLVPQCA
RGS4 act – potentiators or activators of RGS4 | B-score at 10 µM | HEK293 M3R/inducible RGS4, carbachol calcium flux Fluo4; hits give low values | actives 0.92% (n = 310,000);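 active = B-score of the integrated calcium signal more than 4 SD below the library mean, with starting fluorescence not abnormally high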;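 also: negative B-score means reduced calcium response which marks RGS4 activation or potentiation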
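Also added: carbachol at ECmax as muscarinic agonist stimulus; Assay system: HEK293 cells with stable M3R and inducible RGS4; Timing: overnight RGS4 induction, 30 min dye load 37 °C, 20 min compound RT; Measured by: Fluo4-AM (2 µM) calcium-flux fluorescence, kinetic read.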
MrgX1 antag – antagonists of human MrgX1 receptor. Q96LB2. MRGX1-HEK293 calcium flux, Fluo-4, BAM8-22 antagonism; hits give low values. B-score at 10 µM. actives 1.3% (n = 310,000). AID 588676;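 active = calcium-response B-score plate-corrected more than 3 library SD below zero, starting fluorescence within 5 deviations, no agonist response on first addition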;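 also: peak minus trough fluorescence over baseline after final BAM8-22 challenge near maximal dose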
Target sequence (Q96LB2 whole entry, looked up): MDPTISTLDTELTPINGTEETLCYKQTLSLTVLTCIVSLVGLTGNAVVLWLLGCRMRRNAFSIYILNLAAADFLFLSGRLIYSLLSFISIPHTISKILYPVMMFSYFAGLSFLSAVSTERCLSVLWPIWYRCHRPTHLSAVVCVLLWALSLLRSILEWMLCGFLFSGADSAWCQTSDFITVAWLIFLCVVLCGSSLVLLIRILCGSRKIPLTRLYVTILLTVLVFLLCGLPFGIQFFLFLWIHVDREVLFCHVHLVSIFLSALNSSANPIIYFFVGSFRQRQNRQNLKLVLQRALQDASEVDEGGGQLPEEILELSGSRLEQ
MrgX1 PAM – allosterically activates human MrgX1 receptor signaling; B-score at 10 µM; Q96LB2; actives 0.63% (n = 310,000); AID 588675; MrgX1-HEK293, Fluo-4 calcium flux, FDSS; hits give high values;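 active = plate-corrected calcium response at least 3 library SD above typical, normal starting fluorescence, not activating the receptor alone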;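 also: compound read alongside a low EC10 to EC30 dose of BAM8-22 agonist; peak minus trough fluorescence over baseline measured at the second addition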
MrgX1 agonist – activates human MrgX1 receptor signaling. Q96LB2. MrgX1-HEK293 cells, Fluo-4 calcium fluorescence, agonist mode; hits give high values. B-score at 10 µM. actives 0.44% (n = 310,000). AID 588627;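 active = calcium response B-score plate-corrected fluorescence ratio at least 3 library SD, with starting fluorescence B-score inside 5 SD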
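Test system: HEK293 cells stably expressing human MrgX1 receptor; Input: fifteen thousand cells per well; Dosing: compound delivered in addition one of three; Schedule: overnight seeding, then 1 h dark dye loading; Technique: Fluo-4 NW calcium fluorescence; Measure: B-scored fluorescence response ratio; Controls: positive and negative controls per plate.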
A number is an active result; n = inactive; x = no result given. A selection: hits, their analogues and other compounds. The true share with any hit is near 3.5%.

SMILES	RGS4 block	RGS4 act	MrgX1 antag	MrgX1 PAM	MrgX1 agonist
COc1cc(C(=O)N/N=C/c2ccc(OC(=O)c3ccccc3Cl)c(OC)c2)ccc1O	n	-9.9	-4.65	n	n
Cc1ccccc1NC(=O)c1ccc(Cl)c(NC(=O)c2cccnc2)c1	n	n	n	n	n
CCOC(=O)C1=C(c2ccccc2)NC(=S)NC1c1ccc(C)c([N+](=O)[O-])c1 (configuration not stated)	n	n	-4.89	n	n
Nc1nc(-c2ccccc2)c(-c2ccc([N+](=O)[O-])cc2)s1	n	n	-5.1	n	n
Cc1cc(C)c2nc(N3C(=O)C(O)=C(C(=O)c4ccco4)C3c3ccco3)sc2c1 (configuration not stated)	n	-7.9	n	n	n
C=C(C)COc1ccc(-c2ncnc(C(F)(F)F)c2-c2ccc(OC)cc2)c(O)c1	n	-7.08	n	n	n
Cc1cccc(N(CC(O)CON=C2c3ccccc3-c3ccccc32)S(C)(=O)=O)c1 (configuration not stated)	n	n	-4.9	n	n
O=C(NCCCn1ccnc1)C1c2ccccc2Oc2ccccc21	n	-7.42	n	n	n
CCN(CC(=O)NCc1ccc(F)cc1)C(=O)/C=C/c1ccc(OC)c(S(=O)(=O)NC(C)C)c1	n	n	n	n	n
Cc1cc(C)c2nc(N3CCC(C(=O)NCCCN4CCCC4=O)CC3)sc2c1	n	n	n	n	n
CCCCCCc1nc2ccccc2c(=O)n1N	n	n	n	9.1	n
CCCCCc1c2c(cc(O)c1C(=O)O)OC(=O)c1c(cc(OC)cc1C(=O)CCCC)O2	n	-6.98	-7.89	n	n
O=C(Nc1nc(-c2ccc3c(c2)OCO3)cs1)C1COc2ccccc2O1 (configuration not stated)	n	-7.5	n	n	n
CN(C)CCN(C(=O)c1ccc(S(=O)(=O)N(C)c2ccccc2)cc1)c1nc2cc3c(cc2s1)OCCO3	n	-7.8	n	n	n
COc1ccccc1C(=O)NC(CCSC)C(=O)OC(C)C(N)=O (configuration not stated)	n	n	n	12	n
O=c1c2c([N+](=O)[O-])cc([N+](=O)[O-])cc2sn1-c1ccc(Br)cc1	x	x	n	n	n
CO/N=C/C(c1ncc(C(F)(F)F)cc1Cl)S(=O)(=O)c1ccccc1 (configuration not stated)	n	n	-8.2	n	n
CCCCCOc1ccc(CSC(=N)N)cc1[N+](=O)[O-]	n	-7.83	n	n	49.1
COc1ccc(CN2CCC(C(=O)c3ccc(Cl)cc3)CC2)cc1	n	n	n	n	n
CCCCOC(=O)Cn1c(=O)n(CC(=O)OCCCC)c2ccccc21	n	n	n	n	n
CN(c1ccccc1)P(=O)(N(C)c1ccccc1)N(C)c1ccccc1	n	-10.5	n	n	n
NC(=O)CC(NC(=O)Cc1ccc(Cl)cc1)c1ccc(NC2CCCCCC2)c([N+](=O)[O-])c1 (configuration not stated)	n	n	n	n	n
O=C(Nc1ccc(S(=O)(=O)Nc2ncccn2)cc1)c1ccccc1Br	n	n	n	n	n
O=C(COc1cccc(Cl)c1)NNC(=S)Nc1ccccc1	n	n	n	8.7	n
CC(Oc1ccc(-c2ccccc2)c(F)c1)c1ccn(S(=O)(=O)c2ccc(Br)cc2)n1 (configuration not stated)	n	n	-5.69	n	n
SMILES	RGS4 block	RGS4 act	MrgX1 antag	MrgX1 PAM	MrgX1 agonist
O=C(O)/C=C(\Oc1ccccc1)C1(O)CCCCC1	n	n	n	n	n
C=CCNC(=O)CC(=O)N/N=C/c1cccc(C)c1	n	n	-4.56	n	n
Cc1ccc(N=Cc2cc(Cl)cc(Cl)c2O)nc1	n	n	n	7.57	n
CCOc1ccc(S(=O)(=O)NC(Cc2cnc[nH]2)C(=O)O)cc1 (configuration not stated)	n	n	-4.9	n	n
O=C1CCCC(O)=C1Sc1ccccc1C(=O)O	n	n	n	n	n
O=C(Nc1ccc(Cl)c(C(F)(F)F)c1)[C@@H]1CC=C[C@@H]2CCN(Cc3ccccc3)C(=O)[C@@H]21	n	n	n	7.25	n
Cc1ccc(C)c(NC(=O)CC2Oc3ccccc3NC2=O)c1 (configuration not stated)	n	n	n	n	n
O=C(c1ccco1)N1N=C(c2cccs2)CC1c1cc([N+](=O)[O-])ccc1O (configuration not stated)	n	n	n	7.1	n
COc1ccc(CCN2C(=NC(=O)CCC(=O)O)SC3CS(=O)(=O)CC32)cc1OC (configuration not stated)	n	n	-5.22	n	n
CC(NC(=O)COC(=O)c1cc([N+](=O)[O-])ccc1N1CCOCC1)c1ccccc1 (configuration not stated)	n	n	n	n	n
COc1ccc(/C=C2\SC(=O)N(CCNC(=O)Cc3coc4cc(C)ccc34)C2=O)cc1OC	n	-8.49	n	n	n
CC(C)CN(C(=O)c1cc2ccccc2o1)c1c(N)n(CC(C)C)c(=O)[nH]c1=O	n	n	n	n	n
CCN(CC)CCOC(=O)C1c2ccccc2Oc2ccccc21	n	-11	n	n	n
CN1CCC=C(C(=O)N2c3ccccc3Sc3ccc(Cl)cc32)C1	n	-10	n	n	n
CN(C)S(=O)(=O)N(CC(=O)Nc1ccc2ccccc2c1)c1ccccc1	n	n	n	n	n
NS(=O)(=O)c1cc2c(cc1C(F)(F)F)NC(Cc1ccccc1)NS2(=O)=O (configuration not stated)	n	n	n	n	n
O=C1NC(=S)N/C1=C/c1cc2c(cc1[N+](=O)[O-])OCO2	n	n	n	n	n
N=C(N)SCc1cn(-c2ccccc2)nc1-c1ccc(Br)cc1	n	-7.51	x	x	x
CCCC(=O)N1CCN(c2ccc(NC(=O)c3cc4ccccc4o3)cc2Cl)CC1	n	-8.59	n	n	n
CCC(C)[C@H](NC(=O)C1CC(=O)N(c2ccc3c(c2)OCO3)C1)C(=O)NC1CCCCC1 (some centres not stated)	n	n	n	n	n
O=c1c(-c2n[nH]c(=S)n2-c2ccccc2)cccn1Cc1cccc(Cl)c1	n	n	n	n	n
COc1cccc2cc(-c3cn4cccc(C)c4n3)c(=O)oc12	n	n	n	n	38
CC(C)NCC(O)c1ccc2ccccc2c1 (configuration not stated)	x	x	n	n	n
CC(c1ccccc1)C(CC(=O)O)C(=O)NC1CCCCC1 (configuration not stated)	n	n	n	n	n
CCn1c(=S)sc2c(=O)n(-c3ccccc3)c(SC)nc21	n	n	n	7.74	n
COc1cc(/C=C/C(=O)NC(=O)c2ccccc2O)ccc1O	n	n	n	12.4	n
O=C(N/N=C/c1c[nH]c2ccc(Br)cc12)c1ccc2c(c1)OCO2	n	n	n	n	45.1
Cc1cc(C)n2nc(C(=O)Nc3nccs3)nc2n1	n	n	n	n	n
COc1ccc([C@@H]2CC=C(C(=O)O)[C@H](c3ccccc3F)N2S(=O)(=O)c2ccc(C)cc2)cc1OC	x	x	n	n	n
